Source: ChEMBL document CHEMBL1132156, “Synthesis and structure-activity relationships of potential anticancer agents: alkylcarbamates of 3-(9-acridinylamino)-5-hydroxymethylaniline” (J Med Chem, 1999)

Columns and labels:
[1] = system: Mus musculus; assay: […] anticancer activity against B6D2F-1 mice bearing Lewis Lung Carcinoma measured by the average weight change(g) after day 10 at an intraperitoneal dose of 6(mg/kg).; type: functional
Outline: (§1)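 Male B6D2F1 mice (8 weeks old, 20–25 g) received 4×10^6 Lewis lung carcinoma cells sc on day -2. Dosing was ip, QDx5, starting on day 1. Groups were 4 control mice and 3 mice per dose. Tumor size and average body-weight change were evaluated on days 7, 10 and 14. Tumor volume is expressed as the treated/control ratio.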

[2] = system: Mus musculus; assay: […] anticancer activity against B6D2F-1 mice bearing Lewis Lung Carcinoma measured by the Average tumor vol after day 14 at an intraperitoneal dose of 3(mg/kg).; type: functional; outline: as §1
[3] = system: Mus musculus; assay: […] anticancer activity against B6D2F-1 mice bearing Lewis Lung Carcinoma measured by the Average tumor vol after day 7 at an intraperitoneal dose of 6(mg/kg).; type: functional; outline: as §1
[4] = system: Mus musculus; assay: […] anticancer activity against B6D2F-1 mice bearing P388 leukemia measured by the Average tumor vol after day 10 at an intravenous dose of 3(mg/kg).; type: functional
[5] = system: Mus musculus; assay: […] anticancer activity against B6D2F-1 mice bearing Sarcoma 180 measured by the Average tumor vol after day 7 at an intravenous dose of 7(mg/kg).
[6] = system: Mus musculus; assay: […] anticancer activity against B6D2F-1 mice bearing Sarcoma 180 measured by the average weight change(g) after day 10 at an intraperitoneal dose of 3(mg/kg).; type: functional
Outline: (§2)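 Male B6D2F1 mice (8 weeks old, 20–25 g) were inoculated sc with 3×10^6 Sarcoma 180 cells on day 0. Dosing was ip, QDx5, starting on day 1. Groups were 4 control mice and 2 mice per dose. Average body weight change (g) and treated/control tumor volume were evaluated on days 7, 10 and 14.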

[7] = system: Mus musculus; assay: […] anticancer activity against B6D2F-1 mice bearing Lewis Lung Carcinoma measured by the average weight change(g) after day 14 at an intraperitoneal dose of 6(mg/kg).; type: functional; outline: as §1
[8] = system: Mus musculus; assay: […] anticancer activity against B6D2F-1 mice bearing Sarcoma 180 measured by the Average tumor vol after day 7 at an intravenous dose of 3(mg/kg).
[9] = system: Mus musculus; assay: […] anticancer activity against B6D2F-1 mice bearing P388 leukemia measured by the average body weight(g) after day 1 at an intravenous dose of 10(mg/kg).
[10] = system: Mus musculus; assay: […] anticancer activity against B6D2F-1 mice bearing Sarcoma 180 measured by the average weight change(g) after day 14 at an intraperitoneal dose of 7(mg/kg).; type: functional; outline: as §2
[11] = system: Mus musculus; assay: […] anticancer activity against 5 B6D2F-1 mice bearing P388 leukemia measured by the toxicity death at an intravenous dose of 10(mg/kg)..; type: organism-based; conditions: in vivo
Outline: (§3)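 Male B6D2F1 mice, 8 weeks old, 20–25 g. P388/0 ascites cells (0.2 mL, ascites:saline 1.10) were implanted iv on day 0, and the tumor grew in the liver. Drug was given iv by tail vein on days 1, 3, 5, 7 and 9 (Q2Dx5), with 4–5 mice per group. Survival time was scored as 8 a.m. (0.0), 1 p.m. (0.25) or 5 p.m. (0.5) deaths. %ILS was averaged against untreated controls, and toxic deaths were counted.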

[12] = system: Mus musculus; assay: […] anticancer activity against B6D2F-1 mice bearing P388 leukemia measured by the average survival time(day+/-SD) at an intravenous dose of 10(mg/kg)..; type: functional; outline: as §3
[13] = system: Mus musculus; assay: […] anticancer activity against 5 B6D2F-1 mice bearing P388 leukemia measured by the toxicity death at an intravenous dose of 15(mg/kg).; type: organism-based; conditions: in vivo; outline: as §3
[14] = system: Mus musculus; assay: […] anticancer activity against B6D2F-1 mice bearing P388 leukemia measured by the average weight change(g) after day 7 at an intravenous dose of 10(mg/kg).; type: functional
Outline: (§4)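 Male B6D2F1 mice (8 weeks old, 20–25 g) were implanted iv on day 0 with P388/0 ascites cells (0.2 mL; ascites:saline 1.10), which grew in the liver. Drug was given iv via the tail vein, Q2Dx5, on days 1, 3, 5, 7 and 9. Groups had 4–5 mice. Day 1 value is mean body weight; later days are weight change.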

[15] = system: Mus musculus; assay: […] anticancer activity against B6D2F-1 mice bearing Sarcoma 180 measured by the average weight change(g) after day 10 at an intraperitoneal dose of 7(mg/kg).; type: functional; outline: as §2
[16] = system: Mus musculus; assay: […] anticancer activity against B6D2F-1 mice bearing Lewis Lung Carcinoma measured by the average weight change(g) after day 10 at an intraperitoneal dose of 3(mg/kg).; type: functional; outline: as §1
[17] = system: Mus musculus; assay: […] anticancer activity against B6D2F-1 mice bearing Lewis Lung Carcinoma measured by the Average tumor vol after day 14 at an intraperitoneal dose of 6(mg/kg).; type: functional; outline: as §1
[18] = system: Mus musculus; assay: […] anticancer activity against B6D2F-1 mice bearing Sarcoma 180 measured by the average weight change(g) after day 7 at an intraperitoneal dose of 7(mg/kg).; type: functional; outline: as §2
[19] = system: Mus musculus; assay: […] anticancer activity against B6D2F-1 mice bearing Lewis Lung Carcinoma measured by the average weight change(g) after day 7 at an intraperitoneal dose of 3(mg/kg).; type: functional; outline: as §1
[20] = system: Mus musculus; assay: […] anticancer activity against B6D2F-1 mice bearing P388 leukemia measured by the average weight change(g) after day 7 at an intravenous dose of 15(mg/kg).; type: functional; outline: as §4
[21] = system: Mus musculus; assay: […] anticancer activity against B6D2F-1 mice bearing Sarcoma 180 measured by the average weight change(g) after day 14 at an intraperitoneal dose of 3(mg/kg).
[22] = system: Mus musculus; assay: […] anticancer activity against B6D2F-1 mice bearing Lewis Lung Carcinoma measured by the average weight change(g) after day 7 at an intraperitoneal dose of 6(mg/kg).; type: functional; outline: as §1
[23] = system: Mus musculus; assay: […] anticancer activity against B6D2F-1 mice bearing P388 leukemia measured by the Average tumor vol after day 14 at an intravenous dose of 3(mg/kg).; type: functional
[24] = system: Mus musculus; assay: […] anticancer activity against B6D2F-1 mice bearing P388 leukemia measured by the average weight change(g) after day 11 at an intravenous dose of 15(mg/kg).; type: functional; outline: as §4
[25] = system: Mus musculus; assay: […] anticancer activity against B6D2F-1 mice bearing Sarcoma 180 measured by the Average tumor vol after day 7 at an intravenous dose of 5(mg/kg).
[26] = system: Mus musculus; assay: […] anticancer activity against B6D2F-1 mice bearing Lewis Lung Carcinoma measured by the Average tumor vol after day 10 at an intraperitoneal dose of 3(mg/kg).; type: functional; outline: as §1
[27] = system: Mus musculus; assay: […] anticancer activity against B6D2F-1 mice bearing P388 leukemia measured by the increase in lifespan(%) at an intravenous dose of 15(mg/kg).; type: functional; outline: as §3
[28] = system: Mus musculus; assay: […] anticancer activity against B6D2F-1 mice bearing Lewis Lung Carcinoma measured by the Average tumor vol after day 7 at an intraperitoneal dose of 3(mg/kg).; type: functional; outline: as §1
[29] = system: Mus musculus; assay: […] anticancer activity against B6D2F-1 mice bearing Lewis Lung Carcinoma measured by the average weight change(g) after day 14 at an intraperitoneal dose of 3(mg/kg).; type: functional; outline: as §1

CCOC(=O)Nc1cc(CO)cc(Nc2c3ccccc3nc3ccccc23)c1
Average weight change [1]: -2.6 g
Average tumor volume [2]: 0.68
Average tumor volume [3]: 0.44
Average tumor volume [4]: 1.21
Average tumor volume [5]: 0.22
Average weight change [6]: -0.7 g
Average weight change [7]: -0.5 g
Average tumor volume [8]: 1.24
Body weight [9]: 22.9 g
Average weight change [10]: -0.4 g
Toxicity related death [11]: 0
Average survival [12]: 18.4 days
Toxicity related death [13]: 4
Average weight change [14]: -0.2 g
Average weight change [15]: -0.1 g
Average weight change [16]: -1.3 g
Average tumor volume [17]: 0.52
Average weight change [18]: -3.4 g
Average weight change [19]: -2.3 g
Average weight change [20]: -1.6 g
Average weight change [21]: -0.8 g
Average weight change [22]: -3 g
Average tumor volume [23]: 0.74
Average weight change [24]: -3.7 g
Average tumor volume [25]: 0.06
Average tumor volume [26]: 0.63
Increase in life-span [27]: 106%
Average tumor volume [28]: 0.8
Average weight change [29]: -0.8 g
